These results are taken from ChEMBL document CHEMBL4842360, “Discovery of a Bicyclic Peptidyl Pan-Ras Inhibitor” (J Med Chem, 2021).

Structures are written as SMILES.

One assay has as its target GTPase KRas (Homo sapiens, UniProt P01116, G12V). The experiment in a line: Inhibition of His6-tagged KRas G12V mutant (unknown origin) expressed in Escherichia coli BL21(DE3) cells assessed as reduction in Ras/GST-fused Raf RBD interaction incubated for 1 hr by HTRF assay. Background: TR-FRET usually uses a lanthanide donor and a delayed reading to cut background.
In assay [1] the test system is NCI-H358. The experiment in a line: Antiproliferative activity against human NCI-H358 cells incubated for 96 hrs by Celltiter-Glo assay. The settings on record: Homo sapiens, NCI-H358, 96 h; read-out: EC50. It counts as functional, cell-based. (In ATP-based viability assays light output follows the ATP content of the culture.)
Assay [2] has as its system NCI-H358. The assay can be described thus: Antiproliferative activity against human NCI-H358 cells incubated for 96 hrs by MTT assay. In kind it is functional, cell-based. In a few lines: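 H358 cells at 5,000/well, grown overnight, treated with serially diluted peptide (0–40 μM) in 10% FBS medium for 96 h at 37 °C. MTT added for 4 h, formazan solubilized overnight in SDS-HCl, absorbance read at 570 nm.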

Where [3] appears, read: Homo sapiens, NCI-H358, 96 h, read-out: EC50.

One may read the IC50 as the concentration that inhibits the measured activity by half. One may read the EC50 as the concentration at which the effect is half-maximal.

GTPase KRas, sequence (P01116 whole entry G12V, the tested form may be a part): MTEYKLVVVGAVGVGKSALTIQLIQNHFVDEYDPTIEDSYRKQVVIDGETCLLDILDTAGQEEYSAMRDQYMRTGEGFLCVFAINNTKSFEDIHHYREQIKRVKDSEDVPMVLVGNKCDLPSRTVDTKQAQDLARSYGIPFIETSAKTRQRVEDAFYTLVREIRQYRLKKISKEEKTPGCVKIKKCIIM

Turning to `C[C@@H]1NC(=O)[C@@H](Cc2ccccc2)NC(=O)[C@@H]2CCCCNC(=O)c3cc(cc(c3)C(=O)N[C@H](Cc3ccc4ccccc4c3)C(=O)N[C@@H](CO)C(=O)N[C@@H](CC(N)=O)C(=O)N[C@H](Cc3ccc4ccccc4c3)C(=O)N[C@@H](c3ccccc3)C(=O)N2)C(=O)NC[C@@H](C(=O)N[C@@H](CCN)CC(=O)N[C@H](CCCNC(=N)N)C(=O)N[C@@H](Cc2ccc(F)cc2)C(=O)N[C@H](C)C(N)=O)NC(=O)[C@H](CCCNC(=N)N)NC(=O)[C@@H](CCCNC(=N)N)NC1=O`, at GTPase KRas (read-out: IC50), the IC50 came out at 0.7 µM. The 50% effective concentration (EC50) in the assay with NCI-H358 [1] stood at 6 µM. For `C[C@@H]1NC(=O)[C@@H](Cc2ccccc2)NC(=O)[C@@H]2CCCCNC(=O)c3cc(cc(c3)C(=O)N[C@H](Cc3ccc4ccccc4c3)C(=O)N[C@@H](CO)C(=O)N[C@@H](CC(N)=O)C(=O)N[C@H](Cc3ccc4ccccc4c3)C(=O)N[C@@H](c3ccccc3)C(=O)N2)C(=O)NC[C@@H](C(=O)N[C@@H](CC(N)=O)C(=O)N[C@H](CCCNC(=N)N)C(=O)N[C@@H](Cc2cccnc2)C(=O)N[C@H](C)C(N)=O)NC(=O)[C@H](CCCNC(=N)N)NC(=O)[C@@H](CCCNC(=N)N)NC1=O`, the IC50 at GTPase KRas (read-out: IC50) is 0.41 µM. The concentration giving a half-maximal response (EC50) with NCI-H358 [1] stood at 6.6 µM.

For the compound `CC(C)C[C@@H](NC(=O)[C@H](CCC(N)=O)NC(=O)CNC(=O)[C@@H]1CNC(=O)c2cc3cc(c2)C(=O)N[C@H](Cc2ccc4ccccc4c2)C(=O)N[C@@H](CO)C(=O)N[C@@H](CCC(N)=O)C(=O)N[C@H](Cc2ccc4ccccc4c2)C(=O)N[C@@H](c2ccccc2)C(=O)N[C@@H](CCCCNC3=O)C(=O)N[C@H](Cc2ccccc2)C(=O)N[C@@H](C)C(=O)N[C@H](CCCNC(=N)N)C(=O)N[C@@H](CCCNC(=N)N)C(=O)N1)C(=O)N[C@H](CCCNC(=N)N)C(=O)N[C@@H](CCCCN)C(N)=O`, the EC50 entry in the assay with NCI-H358 [2] (nci-h358) is recorded as “Not Active”. On to `C[C@@H]1NC(=O)[C@@H](Cc2ccccc2)NC(=O)[C@@H]2CCCCNC(=O)c3cc(cc(c3)C(=O)N[C@H](Cc3ccc4ccccc4c3)C(=O)N[C@@H](CO)C(=O)N[C@@H](CCC(N)=O)C(=O)N[C@H](Cc3ccc4ccccc4c3)C(=O)N[C@@H](c3ccccc3)C(=O)N2)C(=O)NC[C@@H](C(=O)N[C@@H](CCC(=O)O)C(=O)N[C@@H](Cc2cnc[nH]2)C(=O)N2CCC[C@@H]2C(=O)N[C@H](Cc2ccc(O)cc2)C(=O)N[C@@H](CCCCN)C(N)=O)NC(=O)[C@H](CCCNC(=N)N)NC(=O)[C@@H](CCCNC(=N)N)NC1=O`, for which the EC50 entry in the assay with NCI-H358 [2] (nci-h358) is reported as “Not Active”. For the compound `CC(C)[C@@H](NC(=O)C[C@H](CCN)NC(=O)[C@@H]1CNC(=O)c2cc3cc(c2)C(=O)N[C@H](Cc2ccc4ccccc4c2)C(=O)N[C@@H](CO)C(=O)N[C@@H](CCC(N)=O)C(=O)N[C@H](Cc2ccc4ccccc4c2)C(=O)N[C@@H](c2ccccc2)C(=O)N[C@@H](CCCCNC3=O)C(=O)N[C@H](Cc2ccccc2)C(=O)N[C@@H](C)C(=O)N[C@H](CCCNC(=N)N)C(=O)N[C@@H](CCCNC(=N)N)C(=O)N1)C(=O)N[C@H](C)CC(=O)N[C@H](Cc1c[nH]c2ccccc12)C(=O)NCCC(N)=O`, the EC50 entry in the assay with NCI-H358 [2] (nci-h358) was “Not Active”.

For the compound `C[C@@H]1NC(=O)[C@@H](Cc2ccccc2)NC(=O)[C@@H]2CCCCNC(=O)c3cc(cc(c3)C(=O)N[C@H](Cc3ccc4ccccc4c3)C(=O)N[C@@H](CO)C(=O)N[C@@H](CCC(N)=O)C(=O)N[C@H](Cc3ccc4ccccc4c3)C(=O)N[C@@H](c3ccccc3)C(=O)N2)C(=O)NC[C@@H](C(=O)N[C@H](CCCCN)C(=O)N[C@@H](Cc2c[nH]cn2)C(=O)N[C@H](Cc2ccc(O)cc2)C(=O)N[C@H](CCC(=O)O)C(N)=O)NC(=O)[C@H](CCCNC(=N)N)NC(=O)[C@@H](CCCNC(=N)N)NC1=O`, the IC50 entry on GTPase KRas is on record as “Not Active”.

Turning to `C[C@@H]1NC(=O)[C@@H](Cc2ccccc2)NC(=O)[C@@H]2CCCCNC(=O)c3cc(cc(c3)C(=O)N[C@H](Cc3ccc4ccccc4c3)C(=O)N[C@@H](CO)C(=O)N[C@@H](CC(N)=O)C(=O)N[C@H](Cc3ccc4ccccc4c3)C(=O)N[C@@H](c3ccccc3)C(=O)N2)C(=O)NC[C@@H](C(=O)N[C@@H](CC(N)=O)C(=O)N[C@H](CCCNC(=N)N)C(=O)N[C@@H](Cc2ccc(F)c(F)c2)C(=O)N[C@H](C)C(N)=O)NC(=O)[C@H](CCCNC(=N)N)NC(=O)[C@@H](CCCNC(=N)N)NC1=O`, the half-inhibitory concentration (IC50) at GTPase KRas (read-out: IC50) came to 0.5 µM. Moreover, in the assay with NCI-H358 [1], the EC50 stood at 4.4 µM.

Consider `C[C@@H]1NC(=O)[C@@H](Cc2ccccc2)NC(=O)[C@@H]2CCCCNC(=O)c3cc(cc(c3)C(=O)N[C@H](Cc3ccc4ccccc4c3)C(=O)N[C@@H](CO)C(=O)N[C@@H](CC(N)=O)C(=O)N[C@H](Cc3ccc4ccccc4c3)C(=O)N[C@@H](c3ccccc3)C(=O)N2)C(=O)NC[C@@H](C(=O)N[C@@H](CCN)CC(=O)N[C@H](CCCNC(=N)N)C(=O)N[C@@H](Cc2ccccc2)C(=O)N[C@H](C)C(N)=O)NC(=O)[C@H](CCCNC(=N)N)NC(=O)[C@@H](CCCNC(=N)N)NC1=O`, for which the IC50 at GTPase KRas (read-out: IC50) is 0.51 µM. For the same compound, the EC50 in the assay on NCI-H358 [1] came to 3.2 µM. As to `C[C@@H]1NC(=O)[C@@H](Cc2ccccc2)NC(=O)[C@@H]2CCCCNC(=O)c3cc(cc(c3)C(=O)N[C@H](Cc3ccc4ccccc4c3)C(=O)N[C@@H](CO)C(=O)N[C@@H](CCC(N)=O)C(=O)N[C@H](Cc3ccc4ccccc4c3)C(=O)N[C@@H](c3ccccc3)C(=O)N2)C(=O)NC[C@@H](C(=O)N[C@@H](CCN)CC(=O)N[C@H](CCCNC(=N)N)C(=O)N[C@@H](Cc2ccc(F)cc2)C(=O)N[C@H](C)C(=O)N[C@@H](CCCCN)C(N)=O)NC(=O)[C@H](CCCNC(=N)N)NC(=O)[C@@H](CCCNC(=N)N)NC1=O`, the EC50 in the assay with NCI-H358 [2] (setting [3]) is 17 µM. Turning to `C[C@@H]1NC(=O)[C@@H](Cc2ccccc2)NC(=O)[C@@H]2CCCCNC(=O)c3cc(cc(c3)C(=O)N[C@H](Cc3ccc4ccccc4c3)C(=O)N[C@@H](CO)C(=O)N[C@@H](CC(N)=O)C(=O)N[C@H](Cc3ccc4ccccc4c3)C(=O)N[C@@H](c3ccccc3)C(=O)N2)C(=O)NC[C@@H](C(=O)N[C@@H](CCC(N)=O)C(=O)N[C@H](CCCNC(=N)N)C(=O)N[C@@H](Cc2ccccc2)C(=O)N[C@H](C)C(N)=O)NC(=O)[C@H](CCCNC(=N)N)NC(=O)[C@@H](CCCNC(=N)N)NC1=O`, at GTPase KRas (read-out: IC50), the 50% inhibitory concentration (IC50) was 0.23 µM. In addition, the half-maximal effective concentration (EC50) with NCI-H358 [1] came to 7.5 µM. For the compound `CCCC[C@H](NC(=O)CNC(=O)C[C@H](CCC)NC(=O)[C@@H]1CNC(=O)c2cc3cc(c2)C(=O)N[C@H](Cc2ccc4ccccc4c2)C(=O)N[C@@H](CO)C(=O)N[C@@H](CCC(N)=O)C(=O)N[C@H](Cc2ccc4ccccc4c2)C(=O)N[C@@H](c2ccccc2)C(=O)N[C@@H](CCCCNC3=O)C(=O)N[C@H](Cc2ccccc2)C(=O)N[C@@H](C)C(=O)N[C@H](CCCNC(=N)N)C(=O)N[C@@H](CCCNC(=N)N)C(=O)N1)C(=O)N[C@H](CCCNC(=N)N)C(N)=O`, the concentration for a half-maximal effect (EC50) in the assay on NCI-H358 [2] (setting [3]) was determined as 24 µM.

For `C[C@@H]1NC(=O)[C@@H](Cc2ccccc2)NC(=O)[C@@H]2CCCCNC(=O)c3cc(cc(c3)C(=O)N[C@H](Cc3ccc4ccccc4c3)C(=O)N[C@@H](CO)C(=O)N[C@@H](CCC(N)=O)C(=O)N[C@H](Cc3ccc4ccccc4c3)C(=O)N[C@@H](c3ccccc3)C(=O)N2)C(=O)NC[C@@H](C(=O)N2CCC[C@@H]2C(=O)N[C@H](CCCNC(=N)N)C(=O)N[C@H](Cc2ccc3ccccc3c2)C(=O)N[C@@H](CCC(=O)O)C(N)=O)NC(=O)[C@H](CCCNC(=N)N)NC(=O)[C@@H](CCCNC(=N)N)NC1=O`, the IC50 result at GTPase KRas is on record as “Not Active”. Same read-out and setting: the result for `CC(C)[C@@H](NC(=O)C[C@@H](CC(N)=O)NC(=O)[C@@H]1CNC(=O)c2cc3cc(c2)C(=O)N[C@H](Cc2ccc4ccccc4c2)C(=O)N[C@@H](CO)C(=O)N[C@@H](CCC(N)=O)C(=O)N[C@H](Cc2ccc4ccccc4c2)C(=O)N[C@@H](c2ccccc2)C(=O)N[C@@H](CCCCNC3=O)C(=O)N[C@H](Cc2ccccc2)C(=O)N[C@@H](C)C(=O)N[C@H](CCCNC(=N)N)C(=O)N[C@@H](CCCNC(=N)N)C(=O)N1)C(=O)N[C@H](C)CC(=O)N[C@H](Cc1c[nH]c2ccccc12)C(=O)NCCC(N)=O` reads “Not Active”.

Turning to `C[C@@H]1NC(=O)[C@@H](Cc2ccccc2)NC(=O)[C@@H]2CCCCNC(=O)c3cc(cc(c3)C(=O)N[C@H](Cc3ccc4ccccc4c3)C(=O)N[C@@H](CO)C(=O)N[C@@H](CC(N)=O)C(=O)N[C@H](Cc3ccc4ccccc4c3)C(=O)N[C@@H](c3ccccc3)C(=O)N2)C(=O)NC[C@@H](C(=O)N[C@@H](CCN)CC(=O)N[C@H](CCCNC(=N)N)C(=O)N[C@@H](Cc2ccc(F)cc2)C(=O)N[C@H](C)C(=O)N[C@@H](CCCCN)C(N)=O)NC(=O)[C@H](CCCNC(=N)N)NC(=O)[C@@H](CCCNC(=N)N)NC1=O`, the IC50 on GTPase KRas (read-out: IC50) is 0.89 µM. The concentration giving a half-maximal response (EC50) with NCI-H358 [1] stood at 7.2 µM. In the case of `C[C@@H]1NC(=O)[C@@H](Cc2ccccc2)NC(=O)[C@@H]2CCCCNC(=O)c3cc(cc(c3)C(=O)N[C@H](Cc3ccc4ccccc4c3)C(=O)N[C@@H](CO)C(=O)N[C@@H](CC(N)=O)C(=O)N[C@H](Cc3ccc4ccccc4c3)C(=O)N[C@@H](c3ccccc3)C(=O)N2)C(=O)NC[C@@H](C(=O)N[C@@H](CC(N)=O)C(=O)N[C@H](CCCNC(=N)N)C(=O)N[C@@H](Cc2ccccc2)C(=O)N[C@H](C)C(N)=O)NC(=O)[C@H](CCCNC(=N)N)NC(=O)[C@@H](CCCNC(=N)N)NC1=O`, the IC50 at GTPase KRas (read-out: IC50) turned out to be 0.28 µM. Moreover, the EC50 in the assay on NCI-H358 [1] was determined as 8.4 µM. Turning to `C[C@@H]1NC(=O)[C@@H](Cc2ccccc2)NC(=O)[C@@H]2CCCCNC(=O)c3cc(cc(c3)C(=O)N[C@H](Cc3ccc4ccccc4c3)C(=O)N[C@@H](CO)C(=O)N[C@@H](CCC(N)=O)C(=O)N[C@H](Cc3ccc4ccccc4c3)C(=O)N[C@@H](c3ccccc3)C(=O)N2)C(=O)NC[C@@H](C(=O)N2CCC[C@@H]2C(=O)N[C@H](CCCNC(=N)N)C(=O)N[C@H](Cc2ccccc2)C(=O)N[C@H](Cc2ccc(O)cc2)C(N)=O)NC(=O)[C@H](CCCNC(=N)N)NC(=O)[C@@H](CCCNC(=N)N)NC1=O`, the IC50 result at GTPase KRas is “Not Active”.
